For one data set, the target named is Trypsin (Homo sapiens) (UniProt P07477+P07478+P35030). Put plainly: Inhibition of trypsin (unknown origin) using Boc-Val-Pro-Arg-AMC as substrate at 25 uM preincubated with protein for 15 mins followed by substrate addition by continuous fluorimetric assay relative to control.
In data set [1] the target is Prothrombin (Homo sapiens) (UniProt P00734). Put plainly: Inhibition of thrombin (unknown origin) using Boc-Val-Pro-Arg-AMC as substrate at 25 uM preincubated with protein for 15 mins followed by substrate addition measured for 10 mins by continuous fluorimetric assay relative to control.
Data set [2] deals with West Nile virus. Put plainly: Inhibition of West Nile virus NS2B-NS3 protease using 2-Abz-Gly-Leu-Lys-Arg-Gly-Gly-[…]-Tyr-NH2 as substrate at 50 uM preincubated with protein for 15 mins followed by substrate addition measured for 15 mins by FRET assay. The method in brief: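 Linked WNV NS2B-NS3 protease (150 nM) was preincubated 15 min with inhibitor (50 μM final) in 50 mM Tris-HCl pH 9, 10% ethylene glycol, 0.0016% Brij 58. […] Percent inhibition was taken from the slope relative to the no-inhibitor control, in triplicate.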

Data set [3] in a line: Inhibition of West Nile virus NS2B-NS3 protease using 2-Abz-Gly-Leu-Lys-Arg-Gly-Gly-[…]-Tyr-NH2 as substrate preincubated with protein for 15 mins followed by substrate addition measured for 15 mins by FRET assay. The method in brief: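 WNV NS2B-NS3 linked construct at 75 nM (40 nM in one case) in pH 9 Tris buffer, preincubated 15 min with eight inhibitor concentrations (ranges 0–1 up to 0–50 μM). Substrate was 50 μM, with FRET readout over 15 min. IC50 was fitted from triplicates.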

Data set [4] is described as follows: Inhibition of Dengue virus serotype-2 NS2B-NS3 protease using 2-Abz-Nle-Lys-Arg-Arg-Ser-(3-NO2)-Tyr-NH2 as substrate preincubated with protein for 15 mins followed by substrate addition measured for 15 mins by FRET assay. On the set-up: species or system dengue virus type 2. The method in brief: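 DENV-2 NS2B-NS3 linked construct at 30 nM (15 nM in some cases), same pH 9 Tris buffer, 15 min preincubation and FRET read-out. Eight inhibitor concentrations spanned 0–1, 0–2, 0–6 or 0–50 μM, with substrate at 50 μM. IC50 was fitted from triplicates.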

For data set [5], the system named is dengue virus type 2. Put plainly: Antiviral activity against Dengue virus serotype-2 infected in African green monkey Vero cells after 7 days by virus yield reduction assay. It counts as functional, organism-based.
The subject of data set [6] is West Nile virus. Put plainly: Antiviral activity against West Nile virus infected in human HuH7 cells after 3 days by virus yield reduction assay. The class given is functional, organism-based. To be noted: Huh-7, 72 h.
Data set [7] in a line: Cytotoxicity against human HuH7 cells infected with Dengue virus serotype-2 assessed as cell viability after 48 hrs by Cell-Titer-Glo luminescent viability assay. The class given is cell-based, Huh-7. The method in brief:
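Huh-7 cells (10^4/well) were seeded in DMEM + 10% FBS overnight, then infected with WT DENV-2 (MOI 1) in the presence of compound, triplicate per concentration. After 48 h at 37 °C, medium was replaced with fresh DMEM and viability was read by CellTiter-Glo luminescence. CC50 was determined.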

Data set [8] is described as follows: Cytotoxicity against human HuH7 cells infected with West Nile virus assessed as cell viability after 48 hrs by Cell-Titer-Glo luminescent viability assay. It counts as cell-based, Huh-7. In outline: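 Huh-7 cells (10^4/well, DMEM + 10% FBS, overnight) were infected with WT WNV (MOI 0.1) alongside compound, each concentration in triplicate. After 48 h at 37 °C, fresh DMEM was added and viability was measured by CellTiter-Glo luminescence. CC50 was determined.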

A short description of data set [9]: Retention time of compound by RP-HPLC analysis. The class given is physicochemical.
Data set [10] in a line: Selectivity index, ratio of CC50 for African green monkey Vero cells to EC50 for Dengue virus serotype-2 infected in African green monkey Vero cells. It counts as toxicity, cell-based. To be noted: read-out: Ratio CC50/EC50.
Data set [11] concerns dengue virus type 2. Put plainly: Inhibition of Dengue virus serotype-2 NS2B-NS3 protease using 2-Abz-Nle-Lys-Arg-Arg-Ser-(3-NO2)-Tyr-NH2 as substrate preincubated with protein for 15 mins followed by substrate addition measured for 15 mins by FRET assay relative to Bz-Lys-Arg-Phg-NH2.
Data set [12] has as its system West Nile virus. Put plainly: Inhibition of West Nile virus NS2B-NS3 protease using 2-Abz-Gly-Leu-Lys-Arg-GlyGly-[…]-Tyr-NH2 as substrate preincubated with protein for 15 mins followed by substrate addition measured for 15 mins by FRET assay relative to Bz-Lys-Arg-Phg-NH2.
Data set [13] relates to dengue virus type 2. Put plainly: Inhibition of Dengue virus serotype-2 NS2B-NS3 protease using 2-Abz-Nle-Lys-Arg-Arg-Ser-(3-NO2)-Tyr-NH2 as substrate at 50 uM preincubated with protein for 15 mins followed by substrate addition measured for 15 mins by FRET assay.
Data set [14] deals with West Nile virus. Put plainly: Inhibition of West Nile virus NS2B-NS3 protease at 0 to 48 uM incubated for 1 hr by tryptophan quenching assay.
In data set [15] the test system is dengue virus type 2. Put plainly: Inhibition of Dengue virus serotype-2 NS2B-NS3 protease at 0 to 48 uM incubated for 1 hr by tryptophan quenching assay.
Data set [16] deals with dengue virus type 2. Put plainly: Competitive inhibition of Dengue virus serotype-2 NS2B-NS3 protease in presence of aprotinin by fluorescence displacement assay based Cheng-Prusoff plot.
Data set [17] concerns West Nile virus. Put plainly: Competitive inhibition of West Nile virus NS2B-NS3 protease in presence of aprotinin by fluorescence displacement assay based Cheng-Prusoff plot.
The nature of data set [18]: Half life in Sprague-Dawley rat liver microsomes incubated for 30 mins by UV-HPLC method. It counts as ADME. In outline: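 Pooled male rat liver microsomes (0.2 mg/mL protein) with NADPH (10 mM) in DPBS were preincubated 15 min at 37 °C. Compound (100 μM) was added and incubated at 37 °C; aliquots were taken at 0, 2, 5, 10, 20 and 30 min. Samples were quenched with equal-volume acetonitrile, chilled and centrifuged, and parent remaining was quantified by RP-HPLC UV against reference peak areas. Testosterone served as positive control.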
For orientation: Liver microsomes are a subcellular fraction often used to study metabolism.

Data set [19] relates to dengue virus type 2. Put plainly: Potency index, ratio of EC50 for relative to Bz-Lys-Arg-Phg-NH2 to EC50 for test compound for antiviral activity against Dengue virus serotype-2 infected in African green monkey Vero cells after 7 days by virus yield reduction assay. It counts as functional. The method in brief: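 Huh-7 cells (10^4/well) in DMEM + 10% FBS, held overnight at 37 °C, then infected with DENV-2 (MOI 1) with nontoxic compound concentrations. Each concentration in triplicate, 48 h at 37 °C, then supernatants pooled. Titres by plaque assay on Vero E6 (10^-1 to 10^-6 dilutions, 1 h adsorption, 7 days, formaldehyde fix, crystal violet, plaque count). EC50 from nonlinear dose-response fit; reference inhibitor also assayed.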

A short description of data set [20]: Permeability of compound after 5 hrs by PAMPA. It counts as ADME. To be noted: read-out: permeability. The method in brief:
(§1)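 Precoated PAMPA plates were equilibrated 1 h at room temperature. Donor wells received 200 μM compound in PBS, in triplicate, and acceptor wells received PBS. After 5 h at room temperature, donor and acceptor concentrations were quantified by RP-HPLC UV at 254 nm against six-point calibration curves (10–200 μM). Pe and mass retention were calculated by literature formulas.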
Background: The PAMPA barrier holds no transporters, so it reflects passive diffusion.

Data set [21] is described as follows: Permeability of compound assessed as compound mass retention after 5 hrs by PAMPA. It counts as ADME. The method in brief: as §1
The test system of data set [22] is West Nile virus. Put plainly: Potency index, ratio of EC50 for relative to Bz-Lys-Arg-Phg-NH2 to EC50 for test compound for antiviral activity against West Nile virus infected in human HuH7 cells after 3 days by virus yield reduction assay. The class given is functional, Huh-7. The method in brief:
(§2)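 Huh-7 cells (10^4/well) in DMEM + 10% FBS, overnight at 37 °C, then infected with WNV (MOI 0.1) plus compound, triplicate, 48 h. Pooled supernatant plaque-titrated on Vero E6 (10^-2 to 10^-7, 3 days, crystal violet), giving EC50 by nonlinear fit. Viability of the same infected cells by CellTiter-Glo luminescence gave CC50. Reference inhibitor also assayed.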

A short description of data set [23]: Selectivity index, ratio of CC50 for human HuH7 cells to EC50 for West Nile virus infected in human HuH7 cells. The class given is toxicity, cell-based, Huh-7. To be noted: read-out: Ratio CC50/EC50. The method in brief:
as §2

The source made the active and inactive calls.

Experimental findings from ChEMBL document CHEMBL3739314, “Discovery of Nanomolar Dengue and West Nile Virus Protease Inhibitors Containing a 4-Benzyloxyphenylglycine Residue” (J Med Chem, 2015) are described below.

For `N=C(N)NCCC[C@H](NC(=O)c1cccs1)C(=O)N[C@@H](CCCCN)C(=O)N[C@@H](C(N)=O)c1ccc(OCc2ccc(Cl)c(Cl)c2)cc1`, the inhibition result (on Trypsin (Homo sapiens); in data set [1]) was “inactive” each time. In addition, in the data set with West Nile virus [2], the inhibition was 98%. Also, the half-inhibitory concentration (IC50) in [3] and in [4] was 79 nM throughout. Moreover, the results for the EC50 with dengue virus type 2 [5] and in the data set on West Nile virus [6] were 4060 nM and 23300 nM, respectively. The CC50 at 48 h in data set [7] and in data set [8] was more than 100000 nM throughout. In addition, in data set [9], the Retention_time worked out at 3.22 min. Further, in data set [10], the selectivity ratio was more than 25.

As for `N=C(N)NCCC[C@H](NC(=O)c1ccccc1)C(=O)N[C@@H](CCCCN)C(=O)N[C@@H](C(N)=O)c1ccc(OCc2ccccc2)cc1`, the inhibition entry on Trypsin (Homo sapiens) is “inactive”. In addition, the fold change (FC) with dengue virus type 2 [11] came out at 9; with West Nile virus [12], 80. For the same compound, the inhibition in data set [1] was less than 30%; in the data set on West Nile virus [2], 101%; with dengue virus type 2 [13], 100%. Also, the figures for the concentration for half-maximal inhibition (IC50) in [3] and in data set [4] were 728 nM and 367 nM, respectively. Moreover, the Ki in data set [3] was 536 nM; in data set [4], 307 nM. This compound also yielded a concentration for a half-maximal effect (EC50) with dengue virus type 2 [5] of 7940 nM. In addition, the CC50 at 48 h in [7] was more than 100000 nM. In data set [9], this compound came in with a Retention_time of 2.83 min.

Turning to `N=C(N)NCCC[C@H](NC(=O)c1nccs1)C(=O)N[C@@H](CCCCN)C(=O)N[C@@H](C(N)=O)c1ccc(OCc2ccc(C(F)(F)F)cc2)cc1`, the inhibition entry in the data set with West Nile virus [14], in the data set with dengue virus type 2 [15], in the data set with dengue virus type 2 [16] and in the data set on West Nile virus [17] was “Active” in each case. The inhibition result (at Trypsin (Homo sapiens); in [1]) was “inactive” in each case. Also, the inhibition with West Nile virus [2] worked out at 100%. Moreover, the figures for the concentration for half-maximal inhibition (IC50) in data set [3] and in data set [4] were 50 nM and 18 nM, respectively. Besides, the Ki in [3] was determined as 39 nM; in data set [4], 12 nM. For the same compound, the figures for the EC50 in the data set on dengue virus type 2 [5] and in the data set with West Nile virus [6] were 20400 nM and 23400 nM, respectively. The CC50 at 48 h in [7] and in data set [8] was more than 100000 nM each time. In data set [9], this compound yielded a Retention_time of 3.11 min. Also, in data set [18], the half-life was determined as 0.75 h.

`COc1cccc(COc2ccc([C@@H](NC(=O)[C@H](CCCCN)NC(=O)[C@H](CCCNC(=N)N)NC(=O)c3ccc(-c4cccs4)s3)C(N)=O)cc2)c1`: the inhibition entry in the data set with West Nile virus [14] and in the data set with dengue virus type 2 [15] was “Active” each time. Moreover, the inhibition entry (on Trypsin (Homo sapiens); in data set [1]) was “inactive” each time. For the same compound, in the data set with West Nile virus [2], the inhibition amounted to 100%. Also, the half-inhibitory concentration (IC50) in data set [3] is 557 nM; in [4], 176 nM. The “Ratio EC50” value in the data set with dengue virus type 2 [19] was determined as 25; in the data set with West Nile virus [22], 7. The values for the EC50 in the data set on dengue virus type 2 [5] and in the data set with West Nile virus [6] were 3420 nM and 15600 nM, respectively. Also, the CC50 at 48 h in [7] and in data set [8] was more than 100000 nM in each case. Besides, the Papp at 5 h in data set [20] is 0.65 ×10⁻⁶ cm/s. In addition, the Retention_time in data set [9] worked out at 3.28 min. In addition, the permeability in [21] was 1.15%. The compound also came in with a half-life in [18] of 2.92 h. Also, the selectivity ratio in data set [10] is more than 25; in [23], more than 7.

As usually defined, the inhibition is the relative decrease from the control value, in per cent. Usually IC50 stands for the concentration that gives 50% inhibition. A word on the EC50: it is the concentration needed to bring the measured effect to its halfway point. Broadly, the CC50 is the concentration at which the toxic effect on the cells reaches its halfway point. Usually Ki stands for a dissociation constant, usually derived from enzyme kinetics or from competition with a known ligand. A word on the half-life: it is the time needed for the level to fall by half in the phase considered.
